# Source: ChEMBL document CHEMBL1129545, “Synthesis and evaluation of the antiproliferative effects of 1-O-hexadecyl-2-O-methyl-3-O-(2'-acetamido-2'-deoxy-beta-D- glucopyranosyl)-sn-glycerol and 1-O-hexadecyl-2-O-methyl-3-0- (2'-amino-2'-deoxy-beta-D-glucopyranosyl)-sn-glycerol on epithelial cancer cell growth” (J Med Chem, 1996)
# Experiments:
# Format in all cases: functional, cell-based
# A-427 = assay: Inhibitory activity against A427 epithelial Cancer cell line at the concentration 0-30 uM for 48 hr; conditions: Homo sapiens, A-427, 48 h
# Procedure, shortened: (§1)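 Human lines from frozen ATCC stocks: A549 in Ham's F-12, T84 in 1:1 F-12/DMEM, MCF-7 and A427 in DMEM, with 10% FBS. Log-phase cells in 24-well plates had medium replaced with drug-containing medium (0–30 μM, serial dilution of ethanol stocks) for 48 h. Coulter counts of cell increase as percent of drug-free controls; IC50 for 50% inhibition; means of eight determinations.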
# A549 = assay: Inhibitory activity against A549 epithelial Cancer cell line at the concentration 0-30 uM for 48 hr; conditions: Homo sapiens, A549, 48 h; procedure, shortened: as §1
# MCF7 = assay: Inhibitory activity against MCF-7 epithelial Cancer cell line at the concentration 0-30 uM for 48 hr; conditions: Homo sapiens, MCF7, 48 h; procedure, shortened: as §1
# OVCAR-3 [1] = assay: Inhibitory activity against OVCAR-3 epithelial Cancer cell line at the concentration 0-30 uM for 48 hr; conditions: Homo sapiens, OVCAR-3, 48 h
# Procedure, shortened: (§2)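 OVCAR-3 ovarian adenocarcinoma cells in RPMI 1640 with 20% FBS and 10 μg/mL insulin, in 24-well plates. At log phase, medium was replaced with drug-containing medium (0–30 μM, serial dilution of ethanol stocks) for 48 h. Increase in cell number was counted on a Coulter counter relative to drug-free wells, and IC50 was taken as 50% inhibition.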
# T84 = assay: Inhibitory activity against T84 epithelial Cancer cell line at the concentration 0-30 uM for 48 hr; conditions: Homo sapiens, T84, 48 h; procedure, shortened: as §1
# OVCAR-3 [2] = assay: Inhibitory activity against OVCAR-3 cell growth; conditions: Homo sapiens; procedure, shortened: as §2
Compound,IC50 (A-427) [µM],IC50 (A549) [µM],IC50 (MCF7) [µM],IC50 (OVCAR-3 [1]) [µM],IC50 (T84) [µM],IC50 (OVCAR-3 [2]) [µM]
CCCCCCCCCCCCCCCCOC[C@H](CO[C@H]1O[C@@H](CO)[C@H](O)[C@@H](O)[C@@H]1NC(C)=O)OC,24.5,9,17,12,> 30,–
CCCCCCCCCCCCCCCCOC[C@H](CO[C@H]1O[C@@H](CO)[C@H](O)[C@@H](O)[C@@H]1N)OC,7,8.3,6.5,4,12.2,–
CCCCCCCCCCCCCCCCOP(=O)([O-])OCC[N+](C)(C)C [MILTEFOSINE],–,–,–,–,–,> 30
